Screening data as filed in PubChem.
CendR NRP1 mod: NRP-1/CendR interaction modulation. O14786. FAM-RPARPAR peptide binding to NRP-1, fluorescence polarization. inhibition, % at 25 µM. 360,000 compounds, 0.85% hits;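 active means inhibition or corrected inhibition above about 18%, plus a signal ratio from 0.5 to 1.5, limit read from the data, passing the limit was not always enough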
ABCB6 inh 2: inhibitors of human ABC transporter ABCB6; fluorescence ratio to DMSO, % at 10 µM; Q9NP58; AID 602162; 360,000 compounds, 0.19% hits; K562-ABCB6 porphyrin accumulation, flow cytometry, 1 h; stronger effect = lower value;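 active means fluorescence ratio to DMSO below 75%, the collection mean minus 3 SD; inconclusive means too few cells collected in the well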;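 further: signal is porphyrin accumulated inside mitochondria; lower ratio means ABCB6 inhibition with less porphyrin fluorescence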
ATG4B inhibitor: ATG4B (human) cysteine protease inhibition. ATG4B cleavage of LC3-PLA2, NBD-HPC fluorescence, 1 h. inhibition, % at 8.33 µM. 340,000 compounds, 0.51% hits. AID 504462; in the data active means inhibition above about 40%
Target sequence (Q9Y4P1 whole entry, looked up): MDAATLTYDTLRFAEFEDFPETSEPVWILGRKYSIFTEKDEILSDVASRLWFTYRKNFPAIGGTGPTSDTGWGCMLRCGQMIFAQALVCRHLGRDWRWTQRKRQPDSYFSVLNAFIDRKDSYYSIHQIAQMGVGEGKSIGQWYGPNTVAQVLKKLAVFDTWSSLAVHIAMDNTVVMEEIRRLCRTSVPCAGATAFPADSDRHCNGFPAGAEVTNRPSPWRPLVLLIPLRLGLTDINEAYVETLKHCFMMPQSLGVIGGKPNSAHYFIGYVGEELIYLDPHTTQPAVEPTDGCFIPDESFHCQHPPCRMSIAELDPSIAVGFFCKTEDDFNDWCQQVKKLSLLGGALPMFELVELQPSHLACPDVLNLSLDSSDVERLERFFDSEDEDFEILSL
Arrestin-AP2 inh: inhibitors of human beta-arrestin and AP2 interaction | AID 504490 | FITC-arrestin peptide / GST-AP2 beads, flow cytometry; AP2 beta2 appendage carries R879A mutation | 340,000 compounds, 0.31% hits | inhibition, % at 10 µM;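 active means inhibition above a set limit, near 3 SD of compounds lacking own fluorescence, cut at about 54% in these data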
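System: GST-AP2 R879A glutathione beads | Also added: FITC-arrestin peptide, 50 nM | Times: 12 min plus 1 h, RT | Signal: Bead flow cytometry, FITC channel | Buffer or medium: PBS with 0.05% Tween 20 and 0.1% BSA | Read-out basis: Percent drop in bead-associated FITC signal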
Exocytosis inh: blocks lytic granule exocytosis; TALL-104 LAMP-1 surface exposure, flow cytometry; cells stimulated with thapsigargin and PMA; inhibition, % at 10 µM; 360,000 compounds, 0.66% hits; AID 651702;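 active means inhibition above about 55%, limit read from the data; inconclusive means no clear call, values can overlap the other calls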
Myeloid diff 2: promotes myeloid progenitor differentiation; ER-HoxA9 myeloid progenitors, lysozyme-GFP differentiation, flow cytometry; calls only at 10 µM; 360,000 compounds, 1% hits; AID 624256;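 active means normalized GFP-positive differentiation at or above the plate's own cutoff, the solvent-only control mean plus 3 SD; inconclusive means no clear call, values can overlap the other calls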;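 further: cells exposed to compound for four days before flow analysis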
Exocytosis CP01: lytic granule exocytosis inhibition | shares compounds with Exocytosis inh | TALL-104 cells, LAMP-1 externalization, flow cytometry; stimulated with PMA plus thapsigargin | inhibition, % at 10 µM | 1,500 compounds, 11% hits | AID 651954; in the data active means inhibition above about 60%
A number is an active result; n = inactive; u = inconclusive; x = not tested or not shown; ! = a repeat was not active. This is a sample that favours compounds with a hit; in the whole collection about 3.3% have one here.

SMILES	CendR NRP1 mod	ABCB6 inh 2	ATG4B inhibitor	Arrestin-AP2 inh	Exocytosis inh	Myeloid diff 2	Exocytosis CP01
CC(C)n1cc(CN2CCN(C)C(CCO)C2)c2ccccc21 (centres undefined)	n	n	n	n	n	n	x
Cc1cc2oc(=O)cc(-c3cc4ccccc4o3)c2cc1O	n	n	n	n	n	n	x
Cc1cccc(-c2nc(CS(=O)CC(=O)NCCc3ccc(Cl)cc3)c(C)o2)c1 (centres undefined)	n	n	n	n	58	u	n
Cc1cc(C(=O)NN)c(Cl)cc1Cl	n	n	n	n	n	n	x
O=C(NCCc1ccccc1)/C(=C\c1ccc([N+](=O)[O-])cc1)NC(=O)c1ccc(Br)cc1	n	n	n	n	n	n	x
Cc1cccc(Oc2sc(C(=O)c3ccccc3)c(N)c2C#N)c1C	n	n	n	n	65.6	n	n
CCCC(=O)N1CCCC(c2cc(C(=O)NCc3ccc(F)cc3)no2)C1 (centres undefined)	n	n	x	x	n	n	x
O=C(OCc1cccc(F)c1)c1ccc2c(=O)n3c(nc2c1)CCC3	n	n	n	n	n	n	x
CC(=O)/C(=N\Nc1ccc(C)cc1)Sc1nncn1C	n	n	n	n	n	n	x
Cc1ccc(C(=O)CSc2nc3cc(S(=O)(=O)N4CCOCC4)ccc3o2)cc1	n	n	n	n	n	n	x
COc1ccc(C(=O)Nc2ccc(Cl)c(S(=O)(=O)Nc3ccccc3OC)c2)cc1	n	n	n	n	n	n	x
COCC1CCCN(Cc2cn(Cc3ccccc3)nc2-c2cc3ccccc3o2)C1 (centres undefined)	n	n	n	n	70.4	n	n
CCOc1cccc(CN(CC)CC2CCCN(CCc3cccc(OC)c3)C2)c1O (centres undefined)	n	n	n	n	85.4	n	n
O=C(NCCCCc1ccccc1)NC[C@@H]1CC[C@@H](Cc2ccc(-c3ccccc3)cc2)O1	n	n	n	n	n	n	x
COc1cccc(CN(C)CC2CCCN(CCc3ccccc3C)C2)c1 (centres undefined)	n	n	n	n	56.9	n	n
COc1ccc(CN2CCNC(=O)C2CC(=O)NCCCn2cccn2)cc1C (centres undefined)	n	n	n	n	n	n	x
Cc1ccccc1NC(=O)c1nc(S(C)(=O)=O)ncc1Cl	n	n	n	n	79.4	u	n
O=[N+]([O-])c1ccc(/C=N/Nc2ccnc3cc(Cl)ccc23)o1	n	n	n	n	n	u	x
Cc1ccc(-c2cc(C(=O)Nc3cccc(S(=O)(=O)N(C)C)c3)c3ccccc3n2)o1	n	n	n	n	66.1	n	n
C=C1C(=O)C23CCC4C(C)(C(=O)OC)CCCC4(C)C2CCC1(O)C3 (centres undefined)	n	n	n	n	n	x	x
CCS(=O)(=O)c1ncc(Cl)c(C(=O)Nc2ccc(S(=O)(=O)N(C)c3ccccc3)cc2)n1	n	39.0	n	n	56.2	u	n
CCc1cccc(C)c1NC(=O)c1cccc(N(C)C)c1	n	n	n	n	70	n	n
COc1ccc(-n2nnnc2S(=O)(=O)CC(=O)N2CCCCC2)cc1	n	n	n	n	60.4	u	n
COc1ccccc1N(CC(=O)Nc1ccc(Cc2ccncc2)cc1)S(=O)(=O)c1ccccc1	n	n	n	n	66	n	n
CCc1c(C)sc2nc3c(C(=O)N4CCOCC4)cc(C(=O)c4cc(F)ccc4O)cn3c(=O)c12	n	n	n	n	n	n	x
CN(C(=O)c1cccc(NC(=O)Cc2ccc(NC(=O)C3CCN(C(=O)C4CCC4)CC3)cc2)c1)C1CCCCC1	n	n	n	n	58	n	n
c1ccc2c(NCCc3c[nH]c4ccccc34)c3ccccc3nc2c1	n	n	n	n	72	u	n
COc1ccc(NC(=O)COC(=O)Cn2nnc3ccccc32)cc1	n	n	n	n	n	n	x
Cc1cc(C)c2sc(N(CCCN(C)C)C(=O)c3ccc(S(=O)(=O)N4CCc5ccccc5C4)cc3)nc2c1	n	n	x	n	56	x	63
CCOc1ccc(CCNC(=O)COC(=O)c2ccc3c(c2)OCCO3)cc1OCC	n	n	n	n	n	n	x
